pIC50: −log10 of the molar value. Active and inactive are the calls of the source. The calls are words filed in the database; no cut-off is given here.
Assays:
[1] = Inhibition of Akt phosphorylation at S473 residue (unknown origin) by cell based analysis; conditions: Homo sapiens
[2] = target: Phosphatidylinositol 4,5-bisphosphate 3-kinase catalytic subunit alpha isoform (Homo sapiens, UniProt P42336); assay: Inhibition of PI3Kalpha (unknown origin) using PIP2 as substrate preincubated for 15 mins followed by substrate addition and measured after 1 hr in presence of ATP by HTRF assay
Sequence of Phosphatidylinositol 4,5-bisphosphate 3-kinase catalytic subunit alpha isoform (P42336 whole entry, canonical isoform): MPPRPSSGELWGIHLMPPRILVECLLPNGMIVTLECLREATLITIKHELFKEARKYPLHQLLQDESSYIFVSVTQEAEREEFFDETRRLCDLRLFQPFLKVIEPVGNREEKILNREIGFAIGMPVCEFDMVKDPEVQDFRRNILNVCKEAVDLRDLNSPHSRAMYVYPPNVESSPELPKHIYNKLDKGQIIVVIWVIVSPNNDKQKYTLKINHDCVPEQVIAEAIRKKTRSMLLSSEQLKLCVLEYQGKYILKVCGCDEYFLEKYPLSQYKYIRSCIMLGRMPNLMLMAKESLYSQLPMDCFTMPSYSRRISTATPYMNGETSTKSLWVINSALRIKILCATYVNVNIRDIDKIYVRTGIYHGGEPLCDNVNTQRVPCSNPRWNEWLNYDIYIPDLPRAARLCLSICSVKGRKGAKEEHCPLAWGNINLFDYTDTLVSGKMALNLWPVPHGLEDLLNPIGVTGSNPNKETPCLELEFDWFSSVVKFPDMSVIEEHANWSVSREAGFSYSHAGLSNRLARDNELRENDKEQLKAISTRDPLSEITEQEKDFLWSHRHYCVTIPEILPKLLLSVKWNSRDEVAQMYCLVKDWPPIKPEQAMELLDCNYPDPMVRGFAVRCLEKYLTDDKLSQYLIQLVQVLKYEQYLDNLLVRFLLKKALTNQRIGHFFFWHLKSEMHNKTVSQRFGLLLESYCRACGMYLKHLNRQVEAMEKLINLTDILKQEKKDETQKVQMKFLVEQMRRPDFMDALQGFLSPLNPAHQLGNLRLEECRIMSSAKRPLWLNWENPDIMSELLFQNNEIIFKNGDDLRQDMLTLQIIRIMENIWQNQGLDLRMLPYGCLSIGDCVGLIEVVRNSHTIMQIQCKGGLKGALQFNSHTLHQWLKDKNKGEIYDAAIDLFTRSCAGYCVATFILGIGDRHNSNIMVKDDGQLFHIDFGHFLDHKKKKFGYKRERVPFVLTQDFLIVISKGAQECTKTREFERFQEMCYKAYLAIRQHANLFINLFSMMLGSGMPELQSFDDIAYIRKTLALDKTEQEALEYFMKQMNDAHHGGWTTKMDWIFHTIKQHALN

[3] = Aqueous solubility of compound; assay type: physicochemical; conditions: buffer
[4] = Dose normalized AUC in rat at 2.1 mg/kg, po measured upto 24 hrs by HPLC/MS/MS analysis; assay type: ADME, organism-based; conditions: in vivo
[5] = tested on: BT-474; assay: Antitumor activity against human BT-474 cells xenografted in mouse assessed as decrease in pAKT level at 300 microg/kg, po measured after 10 hrs; assay type: functional; design: scale not given: the % may be the effect or the level left; conditions: dose 300 µg/kg
How it was run: (§1)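 Mice bearing BT474 human tumour xenografts got one oral dose of 300 μg/kg. Tumour pAKT was read as the pAKT/total AKT ratio and compared with control. Sampling ran over a 24 h time course.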

[6] = tested on: T47D; assay: Induction of cell cycle arrest in human T47D cells assessed as accumulation in G1 phase; assay type: functional, cell-based
[7] = Half life in mouse at 0.6 mg/kg, iv by HPLC/MS/MS analysis; assay type: ADME, organism-based; conditions: in vivo
[8] = Dose normalized AUC in mouse at 2.6 mg/kg, po by HPLC/MS/MS analysis; assay type: ADME, organism-based; conditions: in vivo
[9] = tested on: BT-474; assay: Antitumor activity against human BT-474 cells xenografted in mouse assessed as decrease in pAKT level at 300 microg/kg, po measured after 2 hrs; assay type: functional; design: scale not given: the % may be the effect or the level left; conditions: dose 300 µg/kg; how it was run: as §1
[10] = Oral bioavailability in monkey at 0.6 mg/kg by HPLC/MS/MS analysis; assay type: ADME, organism-based, Macaca mulatta; conditions: rhesus monkey, in vivo
[11] = target: T1, Cytochrome P450 1A2 (Homo sapiens, UniProt P05177); assay: Inhibition of CYP1A2 (unknown origin)
T1 sequence (P05177 whole entry): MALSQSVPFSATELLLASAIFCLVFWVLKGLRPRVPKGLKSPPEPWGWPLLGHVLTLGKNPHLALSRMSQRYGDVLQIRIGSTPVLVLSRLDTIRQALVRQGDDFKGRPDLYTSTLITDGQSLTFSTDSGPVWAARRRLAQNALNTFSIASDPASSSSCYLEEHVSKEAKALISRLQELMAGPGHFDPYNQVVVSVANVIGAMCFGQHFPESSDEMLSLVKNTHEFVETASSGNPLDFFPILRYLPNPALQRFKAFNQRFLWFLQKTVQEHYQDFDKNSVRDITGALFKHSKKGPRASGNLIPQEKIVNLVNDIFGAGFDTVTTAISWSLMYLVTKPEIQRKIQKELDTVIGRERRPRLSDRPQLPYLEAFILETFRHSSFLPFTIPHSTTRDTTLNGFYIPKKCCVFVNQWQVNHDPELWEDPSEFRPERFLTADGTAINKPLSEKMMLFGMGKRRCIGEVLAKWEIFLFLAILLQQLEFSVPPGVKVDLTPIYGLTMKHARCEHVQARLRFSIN

[12] = Dose normalized AUC in monkey at 0.6 mg/kg, po by HPLC/MS/MS analysis; assay type: ADME, organism-based, Macaca mulatta; conditions: rhesus monkey, in vivo
[13] = Toxicity in mouse xenografted with human BT-474 cells assessed as tolerability at 3 mg/kg, po administered 5 times a week for 3 weeks; assay type: organism-based; conditions: in vivo, 504 h
[14] = Inhibition of Akt phosphorylation at S473 residue in human T47D cells by cell based assay
How it was run: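 Cellular mechanistic assay in T47D and BT474 cancer cells measuring loss of intracellular AKT phosphorylation at S473.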

[15] = tested on: BT-474; assay: Induction of cell cycle arrest in human BT-474 cells assessed as accumulation in G1 phase; assay type: functional, cell-based
[16] = target: Cytochrome P450 2C19 (Homo sapiens, UniProt P33261); assay: Inhibition of CYP2C19 (unknown origin)
Sequence of Cytochrome P450 2C19 (P33261 whole entry): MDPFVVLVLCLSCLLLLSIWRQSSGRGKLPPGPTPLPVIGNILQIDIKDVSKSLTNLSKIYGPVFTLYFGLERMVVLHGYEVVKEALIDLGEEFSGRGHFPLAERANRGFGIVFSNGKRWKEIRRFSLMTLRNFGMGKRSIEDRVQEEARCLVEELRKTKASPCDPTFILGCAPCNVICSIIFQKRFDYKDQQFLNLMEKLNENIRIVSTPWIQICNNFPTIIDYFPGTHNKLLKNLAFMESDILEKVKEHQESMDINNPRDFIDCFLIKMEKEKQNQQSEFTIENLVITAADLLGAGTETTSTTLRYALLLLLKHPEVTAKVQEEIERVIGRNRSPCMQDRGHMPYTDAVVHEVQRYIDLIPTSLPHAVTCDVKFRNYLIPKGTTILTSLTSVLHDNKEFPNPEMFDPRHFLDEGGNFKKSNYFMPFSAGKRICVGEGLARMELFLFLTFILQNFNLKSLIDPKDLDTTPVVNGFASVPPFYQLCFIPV

[17] = Oral bioavailability in mouse at 2.6 mg/kg by HPLC/MS/MS analysis; assay type: ADME, organism-based; conditions: in vivo
[18] = Half life in dog at 0.1 mg/kg, iv by HPLC/MS/MS analysis; assay type: ADME, organism-based, Canis lupus familiaris; conditions: in vivo
[19] = Volume of distribution at steady state in mouse at 0.6 mg/kg, iv by HPLC/MS/MS analysis; assay type: ADME, organism-based; conditions: in vivo, read-out: Vdss
[20] = tested on: BT-474; assay: Antitumor activity against human BT-474 cells xenografted in mouse assessed as decrease in pAKT level at 300 microg/kg, po measured after 1 hr; assay type: functional; design: scale not given: the % may be the effect or the level left; conditions: dose 300 µg/kg; how it was run: as §1
[21] = tested on: T47D; assay: Antiproliferative activity against human T47D cells assessed as inhibition of cell growth measured after 72 hrs by CellTiter-Glo assay; assay type: functional, cell-based
[22] = Clearance in dog at 0.1 mg/kg, iv by HPLC/MS/MS analysis; assay type: ADME, organism-based, Canis lupus familiaris; conditions: in vivo
[23] = Clearance in mouse at 0.6 mg/kg, iv by HPLC/MS/MS analysis; assay type: ADME, organism-based; conditions: in vivo
[24] = target: Cytochrome P450 3A4 (Homo sapiens, UniProt P08684); assay: Inhibition of CYP3A4 (unknown origin)
Sequence of Cytochrome P450 3A4 (P08684 whole entry): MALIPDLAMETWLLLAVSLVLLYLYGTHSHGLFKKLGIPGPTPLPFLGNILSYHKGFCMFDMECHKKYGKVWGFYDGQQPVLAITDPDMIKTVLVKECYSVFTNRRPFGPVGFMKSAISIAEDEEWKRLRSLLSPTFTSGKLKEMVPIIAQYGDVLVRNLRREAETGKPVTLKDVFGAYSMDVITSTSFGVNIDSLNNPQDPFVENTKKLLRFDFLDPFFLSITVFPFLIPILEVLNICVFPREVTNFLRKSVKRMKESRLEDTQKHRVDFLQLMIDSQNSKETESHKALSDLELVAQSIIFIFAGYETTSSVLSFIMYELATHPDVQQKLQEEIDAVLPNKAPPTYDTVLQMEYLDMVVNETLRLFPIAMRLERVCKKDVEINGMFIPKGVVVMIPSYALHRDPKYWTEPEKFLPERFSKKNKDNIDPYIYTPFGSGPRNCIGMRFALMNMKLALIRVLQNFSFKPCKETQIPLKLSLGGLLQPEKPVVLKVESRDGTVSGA

[25] = target: Cytochrome P450 2C9 (Homo sapiens, UniProt P11712); assay: Inhibition of CYP2C9 (unknown origin)
Sequence of Cytochrome P450 2C9 (P11712 whole entry): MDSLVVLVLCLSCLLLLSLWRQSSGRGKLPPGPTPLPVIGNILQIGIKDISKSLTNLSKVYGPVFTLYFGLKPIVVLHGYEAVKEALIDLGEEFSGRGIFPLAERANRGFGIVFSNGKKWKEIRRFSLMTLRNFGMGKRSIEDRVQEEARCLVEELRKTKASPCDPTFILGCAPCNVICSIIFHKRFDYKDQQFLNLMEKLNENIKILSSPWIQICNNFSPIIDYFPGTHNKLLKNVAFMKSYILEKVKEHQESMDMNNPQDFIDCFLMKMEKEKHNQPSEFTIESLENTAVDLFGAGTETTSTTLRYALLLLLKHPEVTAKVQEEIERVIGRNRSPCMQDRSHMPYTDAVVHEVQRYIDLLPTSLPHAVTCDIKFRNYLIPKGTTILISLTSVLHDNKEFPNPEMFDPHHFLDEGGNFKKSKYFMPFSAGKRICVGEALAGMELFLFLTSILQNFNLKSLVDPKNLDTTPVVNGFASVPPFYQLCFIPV

[26] = tested on: BT-474; assay: Antitumor activity against human BT-474 cells xenografted in po dosed mouse assessed as tumor growth inhibition administered 5 times a week for 3 weeks; assay type: functional, organism-based; conditions: dose 0.3-3 mg/kg
[27] = tested on: BT-474; assay: Antiproliferative activity against human BT-474 cells assessed as inhibition of cell growth measured after 72 hrs by CellTiter-Glo assay; assay type: functional, cell-based; conditions: BT-474, 72 h
[28] = Oral bioavailability in rat at 2.1 mg/kg by HPLC/MS/MS analysis; assay type: ADME, organism-based; conditions: in vivo
[29] = Half life in monkey at 0.1 mg/kg, iv by HPLC/MS/MS analysis; assay type: ADME, organism-based, Macaca mulatta; conditions: rhesus monkey, in vivo
[30] = Dose normalized AUC in dog at 0.5 mg/kg, po by HPLC/MS/MS analysis; assay type: ADME, organism-based, Canis lupus familiaris; conditions: in vivo
[31] = Half life in rat at 0.4 mg/kg, iv by HPLC/MS/MS analysis; assay type: ADME, organism-based; conditions: in vivo
[32] = species on record: Homo sapiens; assay: Inhibition of p70S6K (unknown origin)
[33] = tested on: BT-474; assay: Antitumor activity against human BT-474 cells xenografted in mouse assessed as decrease in pAKT level at 300 microg/kg, po measured after 6 hrs; assay type: functional; design: scale not given: the % may be the effect or the level left; conditions: dose 300 µg/kg; how it was run: as §1
[34] = Volume of distribution at steady state in dog at 0.1 mg/kg, iv by HPLC/MS/MS analysis; assay type: ADME, organism-based, Canis lupus familiaris; conditions: in vivo, read-out: Vdss
[35] = Volume of distribution at steady state in rat at 0.4 mg/kg, iv by HPLC/MS/MS analysis; assay type: ADME, organism-based; conditions: in vivo, read-out: Vdss
[36] = Volume of distribution at steady state in monkey at 0.1 mg/kg, iv by HPLC/MS/MS analysis; assay type: ADME, organism-based, Macaca mulatta; conditions: rhesus monkey, in vivo, read-out: Vdss
[37] = species on record: Homo sapiens; assay: Inhibition of Akt phosphorylation at T308 residue (unknown origin) by cell based analysis
[38] = Clearance in monkey at 0.1 mg/kg, iv by HPLC/MS/MS analysis; assay type: ADME, organism-based, Macaca mulatta; conditions: rhesus monkey, in vivo
[39] = target: DNA-dependent protein kinase catalytic subunit (Homo sapiens, UniProt P78527); assay: Inhibition of DNA-PK (unknown origin)
[40] = Oral bioavailability in dog at 0.5 mg/kg by HPLC/MS/MS analysis; assay type: ADME, organism-based, Canis lupus familiaris; conditions: in vivo
[41] = target: Cytochrome P450 2D6 (Homo sapiens, UniProt P10635); assay: Inhibition of CYP2D6 (unknown origin)
Sequence of Cytochrome P450 2D6 (P10635 whole entry): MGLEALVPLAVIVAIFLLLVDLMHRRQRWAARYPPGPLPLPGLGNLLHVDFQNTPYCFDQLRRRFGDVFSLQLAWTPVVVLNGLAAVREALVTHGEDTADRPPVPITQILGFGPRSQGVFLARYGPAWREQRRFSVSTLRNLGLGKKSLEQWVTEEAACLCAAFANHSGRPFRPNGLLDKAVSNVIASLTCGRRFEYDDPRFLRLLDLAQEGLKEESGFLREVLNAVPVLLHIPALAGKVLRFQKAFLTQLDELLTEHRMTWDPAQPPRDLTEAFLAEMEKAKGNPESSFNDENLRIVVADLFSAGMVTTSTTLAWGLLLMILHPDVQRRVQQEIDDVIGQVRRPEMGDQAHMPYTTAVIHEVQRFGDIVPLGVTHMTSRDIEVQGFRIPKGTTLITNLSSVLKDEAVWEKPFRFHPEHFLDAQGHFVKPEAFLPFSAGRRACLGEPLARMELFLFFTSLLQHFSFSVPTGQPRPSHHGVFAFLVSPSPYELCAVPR

[42] = tested on: BT-474; assay: Antitumor activity against human BT-474 cells xenografted in mouse assessed as decrease in pAKT level at 300 microg/kg, po measured after 4 hrs; assay type: functional; design: scale not given: the % may be the effect or the level left; conditions: dose 300 µg/kg; how it was run: as §1
[43] = Clearance in rat at 0.4 mg/kg, iv by HPLC/MS/MS analysis; assay type: ADME, organism-based; conditions: in vivo

Compound: O=C1NC(=O)/C(=C/c2ccc3nccc(-c4ccncc4)c3c2)S1 [GSK-1059615]
- pIC50 [1]: 7.40
- pIC50 [2]: 8.70

Compound: c1cc(-c2ccnc3ccc(-c4ccc5[nH]ncc5c4)cc23)ccn1
- pIC50 [1]: 5.57
- pIC50 [2]: 7.14

Compound: c1cncc(-c2ccc3nccc(-c4ccncc4)c3c2)c1
- pIC50 [1]: < 4.53
- pIC50 [2]: 6.59

Compound: c1cc(-c2ccnc3ccc(-c4cnc5[nH]ncc5c4)cc23)ccn1
- pIC50 [1]: 7.12
- pIC50 [2]: 8.15
- solubility [3]: Insoluble

Compound: c1ccc(-c2ccc3nccc(-c4ccncc4)c3c2)cc1
- pIC50 [1]: 5.09
- pIC50 [2]: 5.74

Compound: O=S(=O)(Nc1ccc(F)cc1F)c1cncc(-c2ccc3nccc(-c4ccncc4)c3c2)c1
- pIC50 [1]: 7.35
- pIC50 [2]: 9.00
- AUC/dose [4]: 920 ng·h/mL/mg/kg

Compound: COc1ncc(-c2ccc3nccc(-c4ccnnc4)c3c2)cc1NS(=O)(=O)c1ccc(F)cc1F [OMIPALISIB]
- Activity [5]: 46%
- Activity [6]: Active
- half-life [7]: 2.1 h
- AUC/dose [8]: 1100 ng·h/mL/mg/kg
- Activity [9]: 93%
- bioavailability [10]: 49%
- pIC50 [11]: < 4.60
- AUC/dose [12]: 2300 ng·h/mL/mg/kg
- Activity [13]: Non-Toxic
- pIC50 [14]: 9.39
- Activity [15]: Active
- pIC50 [16]: < 4.60
- bioavailability [17]: 100%
- half-life [18]: 1.3 h
- Vd [19]: 1 L/kg
- Activity [20]: 98%
- pIC50 [21]: 8.52
- clearance [22]: 5.8 mL/min/kg
- clearance [23]: 10 mL/min/kg
- pIC50 [24]: < 4.60
- pIC50 [25]: < 4.60
- Activity [26]: Dose-Dependent Effect
- pIC50 [27]: 8.62
- bioavailability [28]: 81%
- half-life [29]: 3.5 h
- AUC/dose [30]: 2400 ng·h/mL/mg/kg
- half-life [31]: 6.2 h
- inhibition [32]: Active
- Activity [33]: 47%
- Vd [34]: 0.7 L/kg
- Vd [35]: 1.1 L/kg
- Vd [36]: 0.8 L/kg
- inhibition [37]: Active
- clearance [38]: 3.6 mL/min/kg
- pIC50 [39]: 9.55
- bioavailability [40]: 80%
- pIC50 [41]: < 4.60
- Activity [42]: 79%
- clearance [43]: 2.3 mL/min/kg
- AUC/dose [4]: 6100 ng·h/mL/mg/kg

Compound: O=S(=O)(Nc1cncc(-c2ccc3nccc(-c4ccncc4)c3c2)c1)c1ccc(F)cc1F
- pIC50 [1]: 8.15
- pIC50 [2]: 10.00
- AUC/dose [4]: 1100 ng·h/mL/mg/kg

Compound: Nc1ncc(-c2ccc3nccc(-c4ccncc4)c3c2)cc1S(=O)(=O)Nc1ccc(F)cc1F
- pIC50 [1]: 7.20
- pIC50 [2]: 9.00
- AUC/dose [4]: 250 ng·h/mL/mg/kg

Compound: Nc1ncc(-c2ccc3nccc(-c4ccncc4)c3c2)cc1S(N)(=O)=O
- pIC50 [1]: 7.31
- pIC50 [2]: 8.00
- solubility [3]: Soluble
